ChEMBL document CHEMBL5303300, “EUbOPEN Chemogenomics Library - Multiplex” (2023)
“And” between values parts separate entries of the source, which are not always exact repeats. Equal entries are not always repeated.

Tested on: U2OS
Assay: Multiplex assay against U2OS
Assay type: toxicity, cell-based
Details: human, number of replicates 2
Procedure, shortened: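 Compound was added to live cells that had been stained at seeding with Hoechst33342, BioTracker Green Microtubule Cytoskeleton Dye, MitoTracker Red and Annexin V Alexa Fluor 680, and imaging followed on a CQ1 microscope at 37°C and 5% CO2. CellPathfinder machine-learning gating divided cells into Hoechst high-intensity objects or normal cells, normal cells into healthy, pyknosed or fragmented nuclei, and pyknosed cells into mitotic or apoptotic. Tubulin, mitochondrial-mass and membrane-permeability phenotypes are per cents of healthy-nucleus cells.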

[1] = 12 h, 1 µM, compound concentration 1 uM
[2] = 12 h, 10 µM, compound concentration 10 uM
[3] = 24 h, 1 µM, compound concentration 1 uM
[4] = 24 h, 10 µM, compound concentration 10 uM
[5] = 48 h, 1 µM, compound concentration 1 uM
[6] = 48 h, 10 µM, compound concentration 10 uM

SMILES: Cn1ncc(NC(=O)c2nc(-c3c(F)cccc3F)sc2N)c1N1CC[C@@H](N)[C@H](F)CC1
- Population Apoptotic (%) [1]: 55% and 77%
- Population Healthy Nuclei (%) [1]: 46% and 79%
- Population Hoechst High Intensity Objects (%) [1]: 0%
- Population Mitochondria Different-Phenotype (%) [1]: 0%
- Population Normal (%) [1]: 100%
- Population Pyknosed Nuclei (%) [1]: 19%
- Population Tubulin-Different-Phenotype (%) [1]: 50% and 77%
- Population Apoptotic (%) [2]: 73% and 69%
- Population Healthy Nuclei (%) [2]: 22% and 53%
- Population Hoechst High Intensity Objects (%) [2]: 0%
- Population Mitochondria Different-Phenotype (%) [2]: 0% and 18%
- Population Normal (%) [2]: 98% and 99%
- Population Pyknosed Nuclei (%) [2]: 44% and 24%
- Population Tubulin-Different-Phenotype (%) [2]: 38% and 39%
- Population Apoptotic (%) [3]: 50% and 89%
- Population Healthy Nuclei (%) [3]: 48% and 85%
- Population Hoechst High Intensity Objects (%) [3]: 0%
- Population Mitochondria Different-Phenotype (%) [3]: 8%
- Population Normal (%) [3]: 100% and 99%
- Population Pyknosed Nuclei (%) [3]: 16% and 7%
- Population Tubulin-Different-Phenotype (%) [3]: 62% and 80%
- Population Apoptotic (%) [4]: 90% and 86%
- Population Mitochondria Different-Phenotype (%) [4]: 33%
- Population Normal (%) [4]: 98% and 100%
- Population Pyknosed Nuclei (%) [4]: 49% and 31%
- Population Tubulin-Different-Phenotype (%) [4]: 33% and 56%
- Total Cell Count [4]: 64 and 190
- Population Apoptotic (%) [5]: 84% and 66%
- Population Healthy Nuclei (%) [5]: 90% and 65%
- Population Hoechst High Intensity Objects (%) [5]: 0%
- Population Mitochondria Different-Phenotype (%) [5]: 7%
- Population Normal (%) [5]: 100%
- Population Pyknosed Nuclei (%) [5]: 5%
- Population Tubulin-Different-Phenotype (%) [5]: 84% and 49%
- Population Apoptotic (%) [6]: 96% and 93%
- Population Healthy Nuclei (%) [6]: 21% and 44%
- Population Hoechst High Intensity Objects (%) [6]: 0%
- Population Mitochondria Different-Phenotype (%) [6]: 25% and 19%
- Population Normal (%) [6]: 100%
- Population Pyknosed Nuclei (%) [6]: 53% and 36%
- Population Tubulin-Different-Phenotype (%) [6]: 41% and 57%

SMILES: CC(C)S(=O)(=O)c1ccccc1Nc1nc(N[C@@H]2CCCN(CCCCCCCNC(=O)COc3cccc4c3C(=O)N(C3CCC(=O)N(C)C3=O)C4=O)C2)ncc1Cl (stereo not given in full)
- Population Apoptotic (%) [1]: 93% and 83%
- Population Healthy Nuclei (%) [1]: 34% and 71%
- Population Hoechst High Intensity Objects (%) [1]: 0%
- Population Mitochondria Different-Phenotype (%) [1]: 8% and 7%
- Population Mitotic Cells (%) [1]: 6% and 16%
- Population Normal (%) [1]: 100%
- Population Pyknosed Nuclei (%) [1]: 22% and 23%
- Population Tubulin-Different-Phenotype (%) [1]: 69% and 61%
- Total Cell Count [1]: 66 and 157
- Population Apoptotic (%) [2]: 85% and 77%
- Population Healthy Nuclei (%) [2]: 48% and 56%
- Population Hoechst High Intensity Objects (%) [2]: 0% and 1%
- Population Membrane Permeable-Phenotype (%) [2]: 80% and 93%
- Population Mitochondria Different-Phenotype (%) [2]: 66% and 54%
- Population Mitotic Cells (%) [2]: 14% and 22%
- Population Normal (%) [2]: 100% and 98%
- Population Pyknosed Nuclei (%) [2]: 22% and 37%
- Population Tubulin-Different-Phenotype (%) [2]: 100%
- Population Apoptotic (%) [3]: 85% and 89%
- Population Fragmented Nuclei (%) [3]: 26% and 13%
- Population Healthy Nuclei (%) [3]: 29% and 51%
- Population Hoechst High Intensity Objects (%) [3]: 1% and 0%
- Population Membrane Permeable-Phenotype (%) [3]: 0% and 6%
- Population Mitochondria Different-Phenotype (%) [3]: 0% and 4%
- Population Mitotic Cells (%) [3]: 14% and 10%
- Population Normal (%) [3]: 98% and 100%
- Population Pyknosed Nuclei (%) [3]: 44% and 34%
- Population Tubulin-Different-Phenotype (%) [3]: 77% and 84%
- Total Cell Count [3]: 62 and 166
- Population Apoptotic (%) [4]: 85% and 93%
- Population Fragmented Nuclei (%) [4]: 8% and 12%
- Population Hoechst High Intensity Objects (%) [4]: 0% and 1%
- Population Membrane Permeable-Phenotype (%) [4]: 50% and 40%
- Population Mitochondria Different-Phenotype (%) [4]: 50% and 64%
- Population Mitotic Cells (%) [4]: 14% and 6%
- Population Normal (%) [4]: 100% and 98%
- Population Pyknosed Nuclei (%) [4]: 84% and 57%
- Population Tubulin-Different-Phenotype (%) [4]: 100% and 68%
- Population Apoptotic (%) [5]: 89% and 93%
- Population Fragmented Nuclei (%) [5]: 19% and 13%
- Population Healthy Nuclei (%) [5]: 29% and 44%
- Population Hoechst High Intensity Objects (%) [5]: 0%
- Population Membrane Permeable-Phenotype (%) [5]: 5% and 9%
- Population Mitochondria Different-Phenotype (%) [5]: 0% and 5%
- Population Mitotic Cells (%) [5]: 10% and 6%
- Population Normal (%) [5]: 100% and 99%
- Population Pyknosed Nuclei (%) [5]: 50% and 41%
- Population Tubulin-Different-Phenotype (%) [5]: 70% and 87%
- Population Apoptotic (%) [6]: 100% and 94%
- Population Fragmented Nuclei (%) [6]: 9% and 10%
- Population Healthy Nuclei (%) [6]: 18% and 14%
- Population Hoechst High Intensity Objects (%) [6]: 4% and 3%
- Population Membrane Permeable-Phenotype (%) [6]: 75% and 62%
- Population Mitochondria Different-Phenotype (%) [6]: 100% and 53%
- Population Mitotic Cells (%) [6]: 0% and 5%
- Population Normal (%) [6]: 95% and 96%
- Population Pyknosed Nuclei (%) [6]: 72% and 75%
- Population Tubulin-Different-Phenotype (%) [6]: 75% and 96%

SMILES: C[C@@H]1CC[C@@]2(OC1)O[C@H]1[C@@H](O)[C@H]3[C@@H]4CC[C@H]5C[C@@H](O[C@@H]6O[C@H](CO)[C@H](O[C@@H]7O[C@H](CO)C(O)[C@H](O[C@@H]8OC[C@@H](O)[C@H](O)[C@H]8O)[C@H]7O[C@@H]7O[C@H](CO)[C@H](O)[C@H](O[C@@H]8O[C@H](CO)[C@@H](O)[C@H](O)[C@H]8O)[C@H]7O)[C@H](O)[C@H]6O)[C@H](O)C[C@]5(C)[C@H]4CC[C@]3(C)[C@H]1[C@@H]2C (stereo not given in full) [DIGITONIN]
- Population Apoptotic (%) [2]: 65% [middle of 4 runs]
- Population Healthy Nuclei (%) [2]: 67% and 87% and 86% and 88%
- Population Hoechst High Intensity Objects (%) [2]: 0%
- Population Membrane Permeable-Phenotype (%) [2]: 0% and 7% and 1% and 3%
- Population Mitochondria Different-Phenotype (%) [2]: 0% and 3%
- Population Normal (%) [2]: 100%
- Population Pyknosed Nuclei (%) [2]: 5% and 3% and 9%
- Population Tubulin-Different-Phenotype (%) [2]: 72% and 92% and 85% and 94%
- Population Apoptotic (%) [4]: 58% [middle of 4 runs]
- Population Healthy Nuclei (%) [4]: 67% and 83% and 85% and 86%
- Population Hoechst High Intensity Objects (%) [4]: 0%
- Population Membrane Permeable-Phenotype (%) [4]: 0% and 2% and 1%
- Population Mitochondria Different-Phenotype (%) [4]: 0% and 2%
- Population Normal (%) [4]: 100%
- Population Pyknosed Nuclei (%) [4]: 13% and 12% and 9%
- Population Tubulin-Different-Phenotype (%) [4]: 65% and 97% and 90% and 96%
- Population Apoptotic (%) [6]: 70% and 100% and 62% and 51%
- Population Healthy Nuclei (%) [6]: 68% and 75% and 92% and 91%
- Population Hoechst High Intensity Objects (%) [6]: 1% and 0%
- Population Membrane Permeable-Phenotype (%) [6]: 3% and 1% and 0%
- Population Mitochondria Different-Phenotype (%) [6]: 5% and 1% and 0%
- Population Normal (%) [6]: 98% and 100% and 99%
- Population Pyknosed Nuclei (%) [6]: 13% and 7% and 6% and 5%
- Population Tubulin-Different-Phenotype (%) [6]: 84% and 100% and 92% and 97%

SMILES: CCCCOc1c(C(=O)c2c(F)cc(C)cc2F)c[nH]c2nncc1-2
- Population Apoptotic (%) [1]: 54% and 60%
- Population Healthy Nuclei (%) [1]: 52% and 86%
- Population Hoechst High Intensity Objects (%) [1]: 0%
- Population Membrane Permeable-Phenotype (%) [1]: 0% and 3%
- Population Mitochondria Different-Phenotype (%) [1]: 0% and 1%
- Population Mitotic Cells (%) [1]: 45% and 40%
- Population Normal (%) [1]: 100%
- Population Pyknosed Nuclei (%) [1]: 20% and 9%
- Population Tubulin-Different-Phenotype (%) [1]: 89% and 86%
- Population Apoptotic (%) [2]: 42% and 84%
- Population Fragmented Nuclei (%) [2]: 19% and 8%
- Population Healthy Nuclei (%) [2]: 29% and 79%
- Population Hoechst High Intensity Objects (%) [2]: 0%
- Population Membrane Permeable-Phenotype (%) [2]: 2% and 1%
- Population Mitochondria Different-Phenotype (%) [2]: 0%
- Population Normal (%) [2]: 100%
- Population Tubulin-Different-Phenotype (%) [2]: 73% and 91%
- Total Cell Count [2]: 143 and 207
- Population Apoptotic (%) [3]: 46% and 62%
- Population Fragmented Nuclei (%) [3]: 10% and 5%
- Population Healthy Nuclei (%) [3]: 52% and 82%
- Population Hoechst High Intensity Objects (%) [3]: 0%
- Population Membrane Permeable-Phenotype (%) [3]: 0% and 1%
- Population Mitochondria Different-Phenotype (%) [3]: 0%
- Population Mitotic Cells (%) [3]: 53% and 37%
- Population Normal (%) [3]: 100%
- Population Tubulin-Different-Phenotype (%) [3]: 76% and 79%
- Population Apoptotic (%) [4]: 41% and 66%
- Population Hoechst High Intensity Objects (%) [4]: 1% and 0%
- Population Membrane Permeable-Phenotype (%) [4]: 6% and 2%
- Population Mitochondria Different-Phenotype (%) [4]: 0%
- Population Mitotic Cells (%) [4]: 58% and 33%
- Population Normal (%) [4]: 98% and 100%
- Population Tubulin-Different-Phenotype (%) [4]: 81% and 86%
- Total Cell Count [4]: 187 and 205
- Population Apoptotic (%) [5]: 37% and 67%
- Population Fragmented Nuclei (%) [5]: 5% and 4%
- Population Healthy Nuclei (%) [5]: 71% and 88%
- Population Hoechst High Intensity Objects (%) [5]: 0%
- Population Membrane Permeable-Phenotype (%) [5]: 4% and 2%
- Population Mitochondria Different-Phenotype (%) [5]: 4% and 1%
- Population Mitotic Cells (%) [5]: 62% and 32%
- Population Normal (%) [5]: 100% and 99%
- Population Tubulin-Different-Phenotype (%) [5]: 77% and 74%
- Population Apoptotic (%) [6]: 35% and 75%
- Population Hoechst High Intensity Objects (%) [6]: 0%
- Population Membrane Permeable-Phenotype (%) [6]: 7% and 4%
- Population Mitochondria Different-Phenotype (%) [6]: 0%
- Population Mitotic Cells (%) [6]: 64% and 24%
- Population Normal (%) [6]: 100%
- Population Tubulin-Different-Phenotype (%) [6]: 73% and 77%
- Total Cell Count [6]: 291 and 241
